In PubChem BioAssay AID2292 (The Scripps Research Institute Molecular Screening Center, 2010):
Some of the results follow. Activity calls are given as the source filed them.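 Rule for the calls: active = mean inhibition across replicates above a set limit taken from the earlier primary screen (cut at about 28% in these data); inactive = the rest.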

What follows are molecules tested on Epstein-Barr virus nuclear antigen 1 (EBNA-1) DNA-binding domain, Human herpesvirus 4 (assay: EBNA-1 DNA-binding inhibitors, retest, confirmation, biochemical, fluorescence polarization, triplicate (AID 2292;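 note: plate controls were EBNA-1 protein with DMSO for no effect and wells lacking EBNA-1 for full effect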)). Settings: Recombinant EBNA-1 DBD, Cy5-DNA fluorescence polarization; at 14.8 µM; hits give high values.
Summary of the method: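 Timing: 30 min protein-DNA premix, then 1 h compound exposure, RT; material: E. coli-made EBNA-1 DBD, residues 448-610; replicates: each compound tested in triplicate; measured by: FP at Ex 620 nm / Em 688 nm; benchmarks: high control without EBNA-1, low control with EBNA-1 only; reagent: 10 nM Cy5 DNA hairpin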

Row | Compound | inhibition
1 | Cc1cccc(NC(=O)Cn2c(=O)n(Cc3ccccc3)c(=O)c3c(C)c(C)sc32)c1 | 5.76% (inactive)
2 | COc1ccc(C)cc1NC(=O)NCc1ccccn1 | -7.1% (inactive)
3 | COc1ccc(CNc2nc3c(c(=O)[nH]c(=O)n3C)n2Cc2ccccc2)cc1 | 7.27% (inactive)
4 | CCc1nccn1S(=O)(=O)c1cccc([N+](=O)[O-])c1 | 1.11% (inactive)
5 | COc1ccc(-c2ccc(Nc3ccc(S(=O)(=O)N4CCCC4)cc3)nn2)cc1OC | -1.8% (inactive)
6 | CCOC(=O)c1ccc(NC(=O)C2CC(=O)Nc3nc4ccccc4n32)cc1 (configuration not stated) | 61% (active)
7 | CC(=O)c1c(C)[nH]c(C(=O)OCC(=O)Nc2sc3c(c2C#N)CCCC3)c1C | 25.9% (inactive)
